Test results from ChEMBL document CHEMBL4765447, “Design, synthesis and biological evaluation of diamino substituted cyclobut-3-ene-1,2-dione derivatives for the treatment of drug-resistant tuberculosis” (Eur J Med Chem, 2020).
≈ marks a conversion by molar mass, not a printed value.

Tests used:
[1] = system: Mycobacterium tuberculosis; assay: Inhibition of ATP synthase in multi-drug resistant Mycobacterium tuberculosis clinical isolate 13946 assessed as reduction in bacterial growth incubated for 7 days by microplate alamar blue assay; conditions: time 7.0 day
Method in brief: (§1)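 Microplate alamar blue assay. Strains grown to late log phase in 7H9 broth with 0.2% glycerol, 0.05% Tween 80 and 10% ADC, then washed, filtered (8 µm) and frozen. Twofold compound dilutions with 2×10^5 CFU per well at 37 °C. On day 7, Tween 80 and alamar blue added; after 16–24 h, fluorescence read at 530/590 nm. MIC is the lowest concentration giving ≥90% fluorescence reduction versus bacterium-only controls.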

[2] = system: Mycobacterium tuberculosis; assay: Inhibition of ATP synthase in multi-drug resistant Mycobacterium tuberculosis clinical isolate 14862 assessed as reduction in bacterial growth incubated for 7 days by microplate alamar blue assay; conditions: time 7.0 day; method in brief: as §1
[3] = system: Mycobacterium tuberculosis; assay: Inhibition of ATP synthase in bedaquiline-resistant Mycobacterium tuberculosis assessed as reduction in bacterial growth incubated for 7 days by microplate alamar blue assay; conditions: time 7.0 day; method in brief: as §1
[4] = Ratio of MIC for inhibition of ATP synthase in bedaquiline-resistant Mycobacterium tuberculosis to MIC for inhibition of ATP synthase in Mycobacterium tuberculosis H37Rv
Method in brief: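 Ratio of alamar-blue MIC against the bedaquiline-resistant strain to MIC against H37Rv, both measured in the 7-day microplate alamar blue assay.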

Structure (SMILES)	MIC=>90 [1] [µg/mL]	MIC=>90 [2] [µg/mL]	MIC=>90 [3] [µg/mL]	Ratio [4]
O=c1c(NCc2ccccn2)c(Nc2ccc3c(c2)CCC3)c1=O	0.903 (≈ 2.83 µM)	0.94 (≈ 2.94 µM)	–	–
O=c1c(NCc2ccccn2)c(-c2ccc(N3CCOCC3)cc2)c1=O	0.107 (≈ 0.306 µM)	0.114 (≈ 0.326 µM)	3.02 (≈ 8.63 µM)	14.9
O=c1c(NCc2ccccn2)c(Nc2ccc3c(c2)OCO3)c1=O	0.47 (≈ 1.45 µM)	0.499 (≈ 1.54 µM)	3.76 (≈ 11.6 µM)	7.5
COc1nc2ccc(Br)cc2cc1[C@@H](c1ccccc1)[C@@](O)(CCN(C)C)c1cccc2ccccc12	–	–	2.23 (≈ 4.02 µM)	62
NNC(=O)c1ccncc1	2.26 (≈ 16.5 µM)	> 10	0.052 (≈ 0.379 µM)	–
O=C1CCCc2cc(Nc3c(NCc4ccccn4)c(=O)c3=O)ccc21	0.488 (≈ 1.4 µM)	0.895 (≈ 2.58 µM)	–	–
O=c1c(NCc2ccccn2)c(Nc2ccc3scnc3c2)c1=O	3.53 (≈ 10.5 µM)	3.37 (≈ 10 µM)	–	–
CO[C@H]1/C=C/O[C@@]2(C)Oc3c(C)c(O)c4c(O)c(c(/C=N/N5CCN(C)CC5)c(O)c4c3C2=O)NC(=O)/C(C)=C\C=C\[C@H](C)[C@H](O)[C@@H](C)[C@@H](O)[C@@H](C)[C@H](OC(C)=O)[C@@H]1C	> 10	9.32 (≈ 11.3 µM)	–	–
Cc1cc(Nc2c(NCc3ccccn3)c(=O)c2=O)ccc1N1CCSCC1	0.257 (≈ 0.651 µM)	0.207 (≈ 0.525 µM)	4.85 (≈ 12.3 µM)	5.7
